# Laboratory results: ChEMBL document CHEMBL1140929, “Synthesis and evaluation of 18F-labeled 2-phenylbenzothiazoles as positron emission tomography imaging agents for amyloid plaques in Alzheimer's disease” (J Med Chem, 2009)
# Key:
# Type in all cases: ADME, organism-based
# Lung [1] = experiment: Biodistribution in NMRI mouse lung assessed per gram of tissue at 3.7 MBq/mL, iv after 2 mins by gamma counting; details: in vivo
# Outline: (§1)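 Male NMRI mice (30-40 g) anaesthetised with 0.1 mL ip Hypnorm (fentanyl citrate 63 µg/mL, fluanisone 2 mg/mL). Each received 0.1 mL of HPLC-purified 18F tracer, diluted in 0.9% NaCl to 3.7 MBq/mL (ethanol ≤10%, THF ≤0.02%), via tail vein. Killed by decapitation at 2 or 60 min; blood and organs weighed and γ-counted. Background-corrected, expressed as %ID or %ID/g.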
# Liver [2] = experiment: Biodistribution in NMRI mouse liver assessed per gram of tissue at 3.7 MBq/mL, iv after 2 mins by gamma counting; details: in vivo; outline: as §1
# [3] = Biodistribution in NMRI mouse cerebrum assessed per gram of tissue at 3.7 MBq/mL, iv after 60 mins by gamma counting; details: in vivo, 1 h; outline: as §1
# [4] = Biodistribution in NMRI mouse cerebrum at 3.7 MBq/mL, iv after 2 mins by gamma counting; details: in vivo; outline: as §1
# Stomach [5] = experiment: Biodistribution in NMRI mouse stomach at 3.7 MBq/mL, iv after 60 mins by gamma counting; details: in vivo, 1 h; outline: as §1
# Cerebellum [6] = experiment: Biodistribution in NMRI mouse cerebellum at 3.7 MBq/mL, iv after 2 mins by gamma counting; details: in vivo; outline: as §1
# [7] = Biodistribution in NMRI mouse cerebrum assessed per gram of tissue at 3.7 MBq/mL, iv after 2 mins by gamma counting; details: in vivo; outline: as §1
# Blood [8] = experiment: Biodistribution in NMRI mouse blood at 3.7 MBq/mL, iv after 60 mins by gamma counting; details: in vivo, 1 h; outline: as §1
# Intestine [9] = experiment: Biodistribution in NMRI mouse intestine at 3.7 MBq/mL, iv after 2 mins by gamma counting; details: in vivo; outline: as §1
# Stomach [10] = experiment: Biodistribution in NMRI mouse stomach at 3.7 MBq/mL, iv after 2 mins by gamma counting; details: in vivo; outline: as §1
# [11] = Biodistribution in NMRI mouse urine at 3.7 MBq/mL, iv after 60 mins by gamma counting; details: in vivo, 1 h; outline: as §1
# [12] = Biodistribution in NMRI mouse spleen/pancreas assessed per gram of tissue at 3.7 MBq/mL, iv after 60 mins by gamma counting; details: in vivo, 1 h; outline: as §1
# Blood [13] = experiment: Biodistribution in NMRI mouse blood assessed per gram of tissue at 3.7 MBq/mL, iv after 2 mins by gamma counting; details: in vivo; outline: as §1
# Kidney [14] = experiment: Biodistribution in NMRI mouse kidney assessed per gram of tissue at 3.7 MBq/mL, iv after 60 mins by gamma counting; details: in vivo, 1 h; outline: as §1
# Cerebellum [15] = experiment: Biodistribution in NMRI mouse cerebellum at 3.7 MBq/mL, iv after 60 mins by gamma counting; details: in vivo, 1 h; outline: as §1
# Lung [16] = experiment: Biodistribution in NMRI mouse lung at 3.7 MBq/mL, iv after 60 mins by gamma counting; details: in vivo, 1 h; outline: as §1
# Heart [17] = experiment: Biodistribution in NMRI mouse heart assessed per gram of tissue at 3.7 MBq/mL, iv after 2 mins by gamma counting; details: in vivo; outline: as §1
# Cerebellum [18] = experiment: Biodistribution in NMRI mouse cerebellum assessed per gram of tissue at 3.7 MBq/mL, iv after 2 mins by gamma counting; details: in vivo; outline: as §1
# [19] = Biodistribution in NMRI mouse spleen/pancreas assessed per gram of tissue at 3.7 MBq/mL, iv after 2 mins by gamma counting; details: in vivo; outline: as §1
# Kidney [20] = experiment: Biodistribution in NMRI mouse kidney at 3.7 MBq/mL, iv after 2 mins by gamma counting; details: in vivo; outline: as §1
# Heart [21] = experiment: Biodistribution in NMRI mouse heart assessed per gram of tissue at 3.7 MBq/mL, iv after 60 mins by gamma counting; details: in vivo, 1 h; outline: as §1
# Liver [22] = experiment: Biodistribution in NMRI mouse liver assessed per gram of tissue at 3.7 MBq/mL, iv after 60 mins by gamma counting; details: in vivo, 1 h; outline: as §1
# Liver [23] = experiment: Biodistribution in NMRI mouse liver at 3.7 MBq/mL, iv after 60 mins by gamma counting; details: in vivo, 1 h; outline: as §1
# Intestine [24] = experiment: Biodistribution in NMRI mouse intestine at 3.7 MBq/mL, iv after 60 mins by gamma counting; details: in vivo, 1 h; outline: as §1
# Heart [25] = experiment: Biodistribution in NMRI mouse heart at 3.7 MBq/mL, iv after 60 mins by gamma counting; details: in vivo, 1 h; outline: as §1
# Lung [26] = experiment: Biodistribution in NMRI mouse lung assessed per gram of tissue at 3.7 MBq/mL, iv after 60 mins by gamma counting; details: in vivo, 1 h; outline: as §1
# Heart [27] = experiment: Biodistribution in NMRI mouse heart at 3.7 MBq/mL, iv after 2 mins by gamma counting; details: in vivo; outline: as §1
# [28] = Biodistribution in NMRI mouse cerebrum at 3.7 MBq/mL, iv after 60 mins by gamma counting; details: in vivo, 1 h; outline: as §1
# Kidney [29] = experiment: Biodistribution in NMRI mouse kidney at 3.7 MBq/mL, iv after 60 mins by gamma counting; details: in vivo, 1 h; outline: as §1
# Blood [30] = experiment: Biodistribution in NMRI mouse blood assessed per gram of tissue at 3.7 MBq/mL, iv after 60 mins by gamma counting; details: in vivo, 1 h; outline: as §1
# Cerebellum [31] = experiment: Biodistribution in NMRI mouse cerebellum assessed per gram of tissue at 3.7 MBq/mL, iv after 60 mins by gamma counting; details: in vivo, 1 h; outline: as §1
# Blood [32] = experiment: Biodistribution in NMRI mouse blood at 3.7 MBq/mL, iv after 2 mins by gamma counting; details: in vivo; outline: as §1
# Liver [33] = experiment: Biodistribution in NMRI mouse liver at 3.7 MBq/mL, iv after 2 mins by gamma counting; details: in vivo; outline: as §1
# [34] = Biodistribution in NMRI mouse spleen/pancreas at 3.7 MBq/mL, iv after 60 mins by gamma counting; details: in vivo, 1 h; outline: as §1
# Lung [35] = experiment: Biodistribution in NMRI mouse lung at 3.7 MBq/mL, iv after 2 mins by gamma counting; details: in vivo
# [36] = Biodistribution in NMRI mouse urine at 3.7 MBq/mL, iv after 2 mins by gamma counting; details: in vivo; outline: as §1
# [37] = Biodistribution in NMRI mouse spleen/pancreas at 3.7 MBq/mL, iv after 2 mins by gamma counting; details: in vivo; outline: as §1
# Kidney [38] = experiment: Biodistribution in NMRI mouse kidney assessed per gram of tissue at 3.7 MBq/mL, iv after 2 mins by gamma counting; details: in vivo; outline: as §1
smiles,measurement,setting,value
[11CH3]Nc1ccc(-c2nc3ccc(O)cc3s2)cc1 [PITTSBURGH COMPOUND B],Drug uptake,Lung [1],3.6 % ID/g
same,Drug uptake,Liver [2],7.9 % ID/g
same,Drug uptake,[3],0.6 % ID/g
same,Drug uptake,[4],1.08 %ID
same,Drug uptake,Stomach [5],0.3 %ID
same,Drug uptake,Cerebellum [6],0.17 %ID
same,Drug uptake,[7],3.6 % ID/g
same,Drug uptake,Blood [8],2.7 %ID
same,Drug uptake,Intestine [9],12 %ID
same,Drug uptake,Stomach [10],1.1 %ID
same,Drug uptake,[11],24.4 %ID
same,Drug uptake,[12],0.7 % ID/g
same,Drug uptake,Blood [13],3.1 % ID/g
same,Drug uptake,Kidney [14],9.1 % ID/g
same,Drug uptake,Cerebellum [15],0.03 %ID
same,Drug uptake,Lung [16],0.3 %ID
same,Drug uptake,Heart [17],4.2 % ID/g
same,Drug uptake,Cerebellum [18],1.6 % ID/g
same,Drug uptake,[19],4.7 % ID/g
same,Drug uptake,Kidney [20],10.3 %ID
same,Drug uptake,Heart [21],2.1 % ID/g
same,Drug uptake,Liver [22],5 % ID/g
same,Drug uptake,Liver [23],9.8 %ID
same,Drug uptake,Intestine [24],42.5 %ID
same,Drug uptake,Heart [25],0.3 %ID
same,Drug uptake,Lung [26],1.3 % ID/g
same,Drug uptake,Heart [27],0.6 %ID
same,Drug uptake,[28],0.18 %ID
same,Drug uptake,Kidney [29],4.8 %ID
same,Drug uptake,Blood [30],1.1 % ID/g
same,Drug uptake,Cerebellum [31],0.31 % ID/g
same,Drug uptake,Blood [32],7.9 %ID
same,Drug uptake,Liver [33],15.6 %ID
same,Drug uptake,[34],0.1 %ID
same,Drug uptake,Lung [35],0.9 %ID
same,Drug uptake,[36],0.2 %ID
same,Drug uptake,[37],0.6 %ID
same,Drug uptake,Kidney [38],19.9 % ID/g
